A selection: hits, their analogues and other compounds. The true share with any hit is near 2%.
FID counter = displaces DNA intercalator in HCV helicase counter-screen; DNA fluorescent intercalator displacement, fluorescence; inhibition, % at 7.9 µM; 0.17% of 290,000 active; AID 1845; in the data active means inhibition above about 37%;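 further: 0% = vehicle and 100% = reference compound; higher means more ethidium bromide displaced from hairpin DNA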
EBNA-1 inh = blocks EBNA-1 binding to DNA. EBNA-1 DNA binding, fluorescence polarization. inhibition, % at 14.8 µM. 0.34% of 300,000 active. AID 1950; in the data active means inhibition above about 28%
ZTA counter = ZTA (EBV) inhibition in EBNA-1 counter-screen; P03206; ZTA-DNA binding, fluorescence polarization; inhibition, % at 11 µM; 0.15% of 320,000 active; AID 2234; in the data active means inhibition above about 33%
Target sequence (P03206 whole entry, looked up): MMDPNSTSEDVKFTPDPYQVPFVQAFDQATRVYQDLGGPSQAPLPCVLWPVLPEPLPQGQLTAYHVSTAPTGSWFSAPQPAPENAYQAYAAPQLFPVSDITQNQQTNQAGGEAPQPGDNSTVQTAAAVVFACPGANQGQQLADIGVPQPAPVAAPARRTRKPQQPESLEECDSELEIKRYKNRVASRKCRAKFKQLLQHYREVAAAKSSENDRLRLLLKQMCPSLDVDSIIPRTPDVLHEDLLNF
GPR7 antagonist = blocks human GPR7 receptor signaling; GPR7-expressing cells, fluorescence antagonist assay; 1.1% of 290,000 active; inhibition, % at 4.4 µM; AID 1861; P48145; in the data active means inhibition above about 16%, passing the limit was not always enough;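 further: cells stimulated with the agonist NPW; 0% = agonist with vehicle and 100% = vehicle without agonist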
Target sequence (P48145 whole entry, looked up): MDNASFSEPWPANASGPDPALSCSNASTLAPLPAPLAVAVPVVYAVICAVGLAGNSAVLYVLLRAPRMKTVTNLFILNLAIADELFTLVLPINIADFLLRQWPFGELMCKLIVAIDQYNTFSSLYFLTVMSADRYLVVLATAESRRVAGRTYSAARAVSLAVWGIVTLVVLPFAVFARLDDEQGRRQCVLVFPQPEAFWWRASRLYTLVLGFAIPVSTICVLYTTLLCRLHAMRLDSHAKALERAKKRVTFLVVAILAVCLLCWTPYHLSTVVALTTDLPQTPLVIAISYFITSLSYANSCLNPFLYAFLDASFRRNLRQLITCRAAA
HCV NS3 hel inh = blocks Hepatitis C virus NS3 helicase unwinding; 0.56% of 290,000 active; inhibition, % at 10.9 µM; NS3 helicase DNA unwinding, Cy5 molecular beacon fluorescence;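 active means inhibition above the mean of all tested compounds plus 3 SD, set per campaign, cut at about 35% in these data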;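 further: 0% = DMSO wells and 100% = thioflavine S control wells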
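Compound dosing – single dose, 10.9 µM nominal final, DMSO 0.8% final · System – NS3 helicase fragment of HCV · Buffer or medium – MOPS pH 6.5, MgCl2, DTT, Tween20, BSA · Signal – Cy5 beacon fluorescence read at start and 1 h · Also added – annealed dual-labelled DNA beacon duplex, ATP-started · Schedule – 1 h at 25 °C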
Zta DNA confirm = EBV ZTA DNA binding inhibition, confirmation; inhibition, % at 11.1 µM; shares compounds with ZTA counter; 30% of 320 active; Zta-ZRE DNA binding, fluorescence polarization;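 active means mean inhibition across triplicate runs above the hit threshold derived for the original primary screen, cut at about 33% in these data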;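 further: 0% = Zta with DMSO and 100% = wells lacking Zta protein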
EBNA1 counter = blocks EBNA-1 DNA binding in ZTA counter-screen; shares compounds with ZTA counter; fluorescence polarization; inhibition, % at 14.8 µM; 320 tested, under 10 active; AID 2362; call rule not given here
* hit, by the source's call; · = no result shown.

SMILES	FID counter	EBNA-1 inh	ZTA counter	GPR7 antagonist	HCV NS3 hel inh	Zta DNA confirm	EBNA1 counter
C/C(=N\NC(=O)c1c(Cl)cnn1C)c1cccc(NC(=O)c2ccc(C)cc2)c1	-32	4	6	2	-3	·	·
CC(OC(=O)c1ccccc1C(=O)N(C)c1ccccc1)C(=O)Nc1ccccc1[N+](=O)[O-] (stereo unspecified)	·	6	13	·	·	·	·
O=C(CSCc1ccccc1)N1CCN(S(=O)(=O)c2cccc(F)c2)CC1	·	2	3	·	·	·	·
CSc1ccc(C2=CC(=O)C[C@H](c3ccc(Cl)cc3)C2)cc1	·	·	1	·	·	·	·
CCOC(=O)C1=C(N)N2C(=O)C(C)SC2=C(C(=O)OCC)C1c1ccccc1 (stereo unspecified)	-9	-6	4	-5	2	·	·
O=c1[nH]c(-c2ccc(Cl)cc2)nc(=S)[nH]1	0	1	46*	-8	-3	3	-10
COc1ccc(NC(=S)Nc2ccc3nsnc3c2)cc1	3	20	38*	8	-2	5	-2
COc1ccc(N2C(=O)N[C@@H](Cc3ccccc3)C2=O)cc1OC	-6	6	0	-12	11	·	·
Cc1ccc(-c2nnn(CC(=O)Nc3ccc(S(=O)(=O)N4CCC(C)CC4)cc3)n2)cc1	5	11	12	14	-15	·	·
O=C(COc1ccc(S(=O)(=O)NC2CCCCC2)cc1Cl)NCC1CCCO1 (stereo unspecified)	-34	4	152*	-1	3	12	0
CC1CCC(C(C)C)C(OC(=O)COC(=O)c2cc(O)ccc2N)C1 (stereo unspecified)	-15	-1	-4	-16	32	·	·
O=C(/C=C/c1ccco1)NC(=S)Nc1ccc(C(=O)O)cc1	-5	-11	54*	2	30	38*	1
CCC(=O)Nc1nc2ccc3sc(C)nc3c2s1	-7	11	35*	9	10	-7	-4
Nc1ccc(N2CCOCC2)c2nonc12	9	-3	55*	-8	5	2	7
COc1cc(C#Cc2c(-c3cncn3C)n(C)c3ccc(-c4cnc(OC)nc4)cc23)cc(OC)c1	·	·	38*	·	·	5	-2
CCOc1ccc(CNC(=O)c2cc3oc4ccccc4c3n2C)cc1	-11	5	-6	-1	-11	·	·
CCOC(=O)c1cc2c(C)n(-c3ccc(N(C)C)cc3)c(C)c2cc(C(=O)OCC)c1=O	6	-6	160*	-14	1	6	-1
Nc1nc(N)c2cc(Sc3ccc4ccccc4c3)ccc2n1	24	2	34*	-10	-64	20	-4
C#CCOCCOCCOCCNc1nc(N2CCN(C(=O)CCCCCCCCCCNC(=O)[C@@H](CCC(=O)O)n3cc(CCCCCN)nn3)CC2)nc(N2CCN(C(=O)CCCCCCCCCCNC(=O)[C@H](CCCCN)n3cc(C[C@@H](C)CC)nn3)CC2)n1	·	-2	54*	·	·	-12	-3
C#CCOCCOCCOCCNc1nc(N2CCN(C(=O)CCCCCCCCCCNC(=O)[C@H](CCCCN)n3cc(CCO)nn3)CC2)nc(N2CCN(C(=O)CCCCCCCCCCNC(=O)[C@H](CCCCN)n3cc(C[C@@H](C)CC)nn3)CC2)n1	·	13	55*	·	·	81*	7
O=C(O)CC(NC(=O)CCc1ccccc1)c1ccc(Cl)cc1 (stereo unspecified)	-18	11	62*	-7	15	-1	-5
CN(C(=O)c1cccc(C#N)c1)c1nnc(C2CCCO2)s1 (stereo unspecified)	-1	-2	110*	-11	-12	4	1
COc1cc(CNC2CCCC2)cc(Cl)c1OCc1ccccc1Cl	25	2	0	9	-86	·	·
CN(CC(=O)Nc1ccccc1Cl)C(=O)c1cc(C2CC2)nn1-c1ccccc1	·	·	0	·	·	·	·
Clc1ccccc1Cc1noc(CN2CCN(c3cnccn3)CC2)n1	-12	-2	-25	-3	-13	·	·
SMILES	FID counter	EBNA-1 inh	ZTA counter	GPR7 antagonist	HCV NS3 hel inh	Zta DNA confirm	EBNA1 counter
O=C(CCCC(=O)N(c1ccc(F)cc1)C(C(=O)NC1CCCC1)c1ccc(O)cc1)Nc1ccccn1 (stereo unspecified)	-31	-1	-4	-1	-1	·	·
Cn1c2ccccc2c(=O)n2c(=O)c3ccccc3cc12	2	-2	43*	-8	1	33*	-7
NS(=O)(=O)c1cc(C(=O)OCC(=O)N2CCOCC2)ccc1Cl	0	9	6	2	4	·	·
CC(C(=O)N1CCc2ccccc21)N1CCN(c2cccc(C(F)(F)F)c2)CC1 (stereo unspecified)	-21	3	-5	-9	-15	·	·
CCOc1ccc(NC(=S)Nc2ccc3nsnc3c2)cc1	-4	4	67*	11	-5	1	1
CCc1ccc(-c2cnc3nc[nH]c(=O)c3n2)cc1	·	-5	-12	·	·	·	·
CCCCCCCCCCCCCCCC[N+](C)(C)CCN(Cc1ccc(OC)cc1)c1ncccn1	·	6	35*	·	·	77*	3
CC(C)N(C(=O)Nc1ccc2nsnc2c1)C(C)C	-4	-10	74*	-18	12	9	5
CC(C)C[C@H]1CN=C(Nc2ccccc2)N1CC1CCC1	-4	-3	-22	12	-11	·	·
CCCOc1ccc(-c2c(C(=O)N/N=C(\C)COc3ccccc3)nnn2-c2nonc2N)cc1	-11	-10	-12	-10	12	·	·
COCCN=C1N[C@@H](c2ccccc2)C(C(=O)OC)=C(C)N1Cc1ccccc1	12	4	6	5	-16	·	·
C#CCOCCOCCOCCNc1nc(N2CCOCC2)nc(N2CCN(C(=O)[C@H](CCCCN)n3cc([C@@H](N)CO)nn3)CC2)n1	29	12	168*	-8	-1	-4	-3
C#CCOCCOCCOCCNc1nc(N2CCN(C(=O)CCCCCCCCCCNC(=O)[C@@H](CCSC)n3cc(CCO)nn3)CC2)nc(N2CCN(C(=O)CCCCCCCCCCNC(=O)[C@H](CCCN=C(N)N)n3cc(C[C@@H](C)CC)nn3)CC2)n1	·	12	141*	·	·	62*	-2
O=C1COc2ccc(S(=O)(=O)Nc3ccc(F)cc3)cc2N1	-3	2	-9	-3	1	·	·
CC1CCN(C(=O)CCc2nnc3ccc(NCCCN4CCCC4=O)nn23)CC1	-38	-13	-15	-6	17	·	·
CCN(CC(=O)Nc1c(F)cccc1F)C(=O)CCCc1cccs1	·	·	9	·	·	·	·
Cc1cccc(OCC(=O)Nc2ccc3c(c2)OCCO3)c1	-13	-1	5	3	3	·	·
C/C=C\C=C\C(=O)N1CC2(CC(c3cccc(NC(=O)CC)c3)=NO2)C[C@H]1C(N)=O (stereo partly specified)	·	6	35*	·	·	9	5

Screening data as filed in PubChem.
